One series deals with T1, murine GC‐A (Mus musculus, UniProt P18293).
T1 sequence (P18293 29-1057): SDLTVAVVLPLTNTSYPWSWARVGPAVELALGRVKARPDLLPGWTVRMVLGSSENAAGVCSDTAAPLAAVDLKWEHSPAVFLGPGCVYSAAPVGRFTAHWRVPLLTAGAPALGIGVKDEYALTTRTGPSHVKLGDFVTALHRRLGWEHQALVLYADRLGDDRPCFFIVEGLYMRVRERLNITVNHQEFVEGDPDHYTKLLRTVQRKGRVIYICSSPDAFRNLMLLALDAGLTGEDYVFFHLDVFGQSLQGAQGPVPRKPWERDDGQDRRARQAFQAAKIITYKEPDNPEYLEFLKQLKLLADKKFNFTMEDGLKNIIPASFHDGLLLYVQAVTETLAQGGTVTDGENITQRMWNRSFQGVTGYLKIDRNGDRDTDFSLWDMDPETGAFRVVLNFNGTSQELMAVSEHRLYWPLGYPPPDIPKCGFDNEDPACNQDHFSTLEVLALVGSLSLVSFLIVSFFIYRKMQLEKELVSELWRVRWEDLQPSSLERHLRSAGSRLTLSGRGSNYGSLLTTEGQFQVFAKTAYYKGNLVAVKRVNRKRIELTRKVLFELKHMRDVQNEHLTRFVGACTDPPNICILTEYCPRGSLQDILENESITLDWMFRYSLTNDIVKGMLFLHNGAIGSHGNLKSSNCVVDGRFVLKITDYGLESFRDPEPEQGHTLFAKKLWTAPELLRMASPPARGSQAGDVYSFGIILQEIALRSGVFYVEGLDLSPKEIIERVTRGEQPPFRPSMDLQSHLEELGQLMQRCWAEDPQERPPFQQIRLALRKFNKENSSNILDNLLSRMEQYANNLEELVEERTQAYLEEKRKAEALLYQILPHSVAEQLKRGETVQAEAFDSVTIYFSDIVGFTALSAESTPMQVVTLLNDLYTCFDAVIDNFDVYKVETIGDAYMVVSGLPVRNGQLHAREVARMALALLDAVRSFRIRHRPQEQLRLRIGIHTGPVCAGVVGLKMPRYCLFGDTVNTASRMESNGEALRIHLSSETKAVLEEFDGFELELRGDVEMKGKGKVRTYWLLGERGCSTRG
As to the kind of experiment: cGMP formation in GC‐A‐transfected HEK293 cells. The series is classed as cell-based. The settings on record: 1 μM peptide, 5 min; cGMP ELISA; n = 3 in triplicates. In outline: (§1)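 HEK293 cells in DMEM/10% FBS were transfected with murine GC‐A or GC‐B plasmid (PolyFect, DMEM/0.5% FBS); empty‐plasmid cells served as controls. After 24 h, cells were exposed to 1 μM peptide or Tris vehicle for 5 min, washed in cold HBSS and lysed. cGMP was measured by ELISA (405 nm, 570 nm correction) in pmol/mL; n = 3 in triplicates.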
(In general: ELISA stands for enzyme-linked immunosorbent assay.)

A short description of series [1]: Degradation of hBNP by human lung homogenate. Type of series: in vitro ADME. The settings on record: 10 μM peptide; human lung homogenate 90 μg protein 150 μL buffer; Tris 50 mM pH 7.5 with 0.1% BSA; 37°C; 10 min; LCMS.
In series [2] the test system is spontaneously hypertensive rats. Type of series: in vivo, rat.
Another series deals with C57B/L6J mice. Put plainly: Plasma cGMP after bolus injection in normotensive mice. Type of series: in vivo, mouse. The settings on record: plasma taken after 4 min haemodynamic measurement, cGMP ELISA. In outline: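 Male 16‐week C57B/L6J mice (randomised, blinded) were anaesthetised with isoflurane, ventilated and kept at about 37°C, with a carotid pressure catheter and jugular cannula. After a 10‐min baseline, an i.v. bolus of 1.67 nmol peptide g‐1 or saline was given and haemodynamics followed for 4 min. EDTA blood was then taken by LV puncture. Plasma cGMP was ELISA‐measured after 95% ethanol extraction; n = 7 per peptide, 5 saline.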

The subject of series [3] is spontaneously hypertensive rats. Put plainly: Cardiac ANP and BNP mRNA by real time PCR in spontaneously hypertensive rats. Type of series: in vivo, rat. The settings on record: SHR; 3 days administration; RT‐PCR, relative to saline treated rats; n = 6. In outline: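 After 3 days of subcutaneous osmotic minipump infusion (300 ng kg‐1 min‐1; saline controls) in male 12‐week SHR, cardiac RNA was isolated. 1 μg RNA was reverse‐transcribed and SYBR Green qPCR run with rat ANP and BNP primers. Melting curves checked product purity. Values are relative to saline‐treated rats; n = 6 per group.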
(In general: Quantitative PCR measures a nucleic acid by following its amplification.)

The test system of series [4] is GC‐A and GC‐B double‐transfected HEK cells. As to the kind of experiment: Dose–response of cGMP in GC‐A and GC‐B double‐transfected HEK cells. The settings on record: compared to BNP1‐32. The series is classed as cell-based, mouse. An outline of the steps:
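HEK293 cells were transfected with both murine GC‐A and GC‐B plasmids and used 24 h later. Cells were stimulated for 5 min with peptide at graded concentrations in Tris vehicle, washed in cold HBSS and lysed. cGMP was quantified by ELISA (405/570 nm). EC50 came from a sigmoidal dose–response fit, and curves were compared by two‐way ANOVA.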

The target in the next series is T2, murine GC‐B (Mus musculus, UniProt Q6VVW5).
T2 sequence (Q6VVW5 17-1047): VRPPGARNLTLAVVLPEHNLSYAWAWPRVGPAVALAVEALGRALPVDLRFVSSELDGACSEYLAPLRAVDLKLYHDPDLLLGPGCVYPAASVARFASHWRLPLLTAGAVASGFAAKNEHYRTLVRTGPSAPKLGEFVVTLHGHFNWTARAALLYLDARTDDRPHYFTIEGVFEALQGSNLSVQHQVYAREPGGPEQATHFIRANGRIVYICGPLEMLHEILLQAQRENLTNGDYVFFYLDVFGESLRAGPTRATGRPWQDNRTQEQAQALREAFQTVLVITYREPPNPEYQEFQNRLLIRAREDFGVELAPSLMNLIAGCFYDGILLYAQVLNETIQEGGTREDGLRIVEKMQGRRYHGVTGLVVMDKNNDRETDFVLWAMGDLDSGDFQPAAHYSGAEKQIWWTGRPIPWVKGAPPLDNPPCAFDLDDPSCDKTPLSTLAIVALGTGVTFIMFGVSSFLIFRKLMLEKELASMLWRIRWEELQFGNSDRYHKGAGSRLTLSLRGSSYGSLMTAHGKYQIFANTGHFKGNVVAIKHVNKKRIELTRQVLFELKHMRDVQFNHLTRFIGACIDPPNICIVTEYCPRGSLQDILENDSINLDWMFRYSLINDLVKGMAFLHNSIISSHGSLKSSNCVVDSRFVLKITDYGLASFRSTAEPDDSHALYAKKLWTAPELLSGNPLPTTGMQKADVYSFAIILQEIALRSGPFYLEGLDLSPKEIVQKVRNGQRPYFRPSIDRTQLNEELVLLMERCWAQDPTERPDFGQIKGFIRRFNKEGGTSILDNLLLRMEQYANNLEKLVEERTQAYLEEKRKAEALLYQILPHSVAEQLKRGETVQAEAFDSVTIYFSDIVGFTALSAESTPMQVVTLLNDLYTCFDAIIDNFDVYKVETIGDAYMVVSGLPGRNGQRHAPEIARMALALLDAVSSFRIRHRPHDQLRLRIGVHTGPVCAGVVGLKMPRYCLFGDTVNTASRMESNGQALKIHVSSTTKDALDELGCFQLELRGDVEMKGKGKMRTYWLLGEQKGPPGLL
Put plainly: cGMP formation in GC‐B‐transfected HEK293 cells. Type of series: cell-based. The settings on record: 1 μM peptide, 5 min; cGMP ELISA; n = 3 in triplicates. In outline: as §1

The text below walks through data of article PMC7056463 (British Journal of Pharmacology, 2020).

Positions of bridges follow the written chain, without caps; N, C: chain ends. Residues, ends and D or L forms follow the SMILES beside them. No end group written: not given here.

Regarding “murine ANP: murine atrial natriuretic peptide (SLRRSSCFGGRIDRIGAQSGLGCNSFRY; disulfide 7-23 (inferred); ends not checked; UniProt P05125 123-150, looked up)”, in the series with murine GC‐A, the “cGMP formation in GC‐A‐transfected HEK293 cells” value (from here on “cGMP formation”) is “stimulated their native receptor GC‐A”.

On to human BNP1‐32: mature human BNP1‐32, for which the “Degradation of hBNP1‐32 in human lung homogenate” value in series [1] was “decreased peak area”.

On to `CC[C@H](C)[C@@H]1NC(=O)[C@H](CCCNC(=N)N)NC(=O)[C@H](CC(=O)O)NC(=O)[C@H]([C@@H](C)CC)NC(=O)[C@H](CCCCN)NC(=O)[C@H](Cc2c[nH]cn2)NC(=O)CNC(=O)[C@H](Cc2ccccc2)NC(=O)[C@@H](NC(=O)[C@H](CO)NC(=O)[C@H](CO)NC(=O)[C@@H](NC(=O)[C@H](Cc2c[nH]cn2)NC(=O)[C@@H](NC(=O)[C@@H](NC(=O)[C@H](CCCCN)NC(=O)[C@H](CO)NC(=O)[C@@H](N)CC(N)=O)C(C)C)[C@@H](C)O)[C@@H](C)CC)CSSC[C@@H](C(=O)N[C@@H](CC(N)=O)C(=O)N[C@@H](C)C(=O)N[C@@H](CC(C)C)C(=O)N[C@@H](CCCCN)C(=O)O)NC(=O)CNC(=O)[C@H](CC(C)C)NC(=O)[C@H](CCCNC(=N)N)NC(=O)[C@H](CO)NC(=O)[C@H](C(C)C)NC(=O)[C@H](CO)NC(=O)CNC1=O` [BNP1‐30] (H-NSKVTHISSCFGHKIDRIGSVSRLGCNALK-OH; disulfide 10-26; N-terminus assumed), for which the “Lowering of SBP” value in series [2] (SHR, osmotic minipump 300 ng kg^‐1 min^‐1 for 3 days, versus saline group) was determined as 16%. Also, the “Reduction of systolic BP (abstract)” value in series [2] (model of severe hypertension, 3‐day infusion) is reported as 30 mmHg. In the series with C57B/L6J mice, the “Increase in plasma cGMP levels compared to BNP1‐32 treated animals” value is reported as “more pronounced increase”. For the same compound, in series [3], the “Cardiac ANP mRNA” value is listed as “more pronounced” and the “Cardiac BNP mRNA levels” value is recorded as “significantly reduced”. Further, the “Efficiency in dose‐response curves of double‐transfected HEK293 cells” value in series [4] is recorded as “more efficient”. For the same compound, at murine GC‐B, the “Stimulation of GC‐B in transfected HEK293 cells” value is on record as “much more pronounced effect” and the “cGMP effect on GC‐B transfected cells in comparison to BNP1‐32” value was 3 fold. In addition, the “cGMP formation” value at murine GC‐A is “significantly higher”.

On to “BNP1‐32: murine B‐type natriuretic peptide 1‐32, synthesised by Biosyntan (SQGSTLRVQQRPQNSKVTHISSCFGHKIDRIG; Brain natriuretic peptide 45; UniProt P40753 77-108, looked up, fragment)”, for which the “cGMP formation” value in the series with murine GC‐A is recorded as “stimulated their native receptor GC‐A”.
